Test results published in ChEMBL document CHEMBL1132405, “Synthesis and SAR of 1-alkyl-2-phenylethylamine derivatives designed from N,N-dipropyl-4-methoxy-3-(2-phenylethoxy)phenylethylamine to discover sigma(1) ligands” (J Med Chem, 1999).

Legend:
D(2) dopamine receptor = D(2) dopamine receptor (Rattus norvegicus, UniProt P61169); experiment: In vitro binding affinity at Dopamine receptor D2 of rat striatal membranes by [3H]-raclopride displacement.
[1] = (§1) In vitro binding affinity at Sigma opioid receptor type 1 on guinea pig brain membranes by [3H]pentazocine displacement.; parameters: species or system Membrane
[2] = as §1; parameters: species or system Membrane; remark: listed apart in the source
Summary of the method: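 IC50 from displacement curves at 10 concentrations of each compound, each run in duplicate. Values are means of 1–3 separate experiments, with variation between experiments below 15%.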

Chain of D(2) dopamine receptor (P61169 whole entry): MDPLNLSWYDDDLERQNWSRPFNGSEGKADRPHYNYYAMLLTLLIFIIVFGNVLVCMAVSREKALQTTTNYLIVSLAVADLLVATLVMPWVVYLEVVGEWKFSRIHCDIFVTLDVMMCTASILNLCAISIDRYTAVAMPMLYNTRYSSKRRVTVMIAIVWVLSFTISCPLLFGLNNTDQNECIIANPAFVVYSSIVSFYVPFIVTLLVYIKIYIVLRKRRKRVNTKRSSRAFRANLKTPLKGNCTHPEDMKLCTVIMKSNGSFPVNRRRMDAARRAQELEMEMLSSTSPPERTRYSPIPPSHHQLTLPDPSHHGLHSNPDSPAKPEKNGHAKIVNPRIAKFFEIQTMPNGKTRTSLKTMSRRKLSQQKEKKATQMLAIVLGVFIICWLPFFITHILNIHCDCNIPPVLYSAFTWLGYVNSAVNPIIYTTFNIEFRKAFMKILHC

In the case of `COc1ccc(CCN2CCCC2)cc1OCCc1ccccc1`, the IC50 (D(2) dopamine receptor) is reported as over 1000 nM.

For `CCCNC(CC)Cc1ccc(OC)c(OCCc2ccccc2)c1` (stereo unspecified), the IC50 (D(2) dopamine receptor) was over 1000 nM and the IC50 [1] was 1.8 nM.

With `CCCN(CCC)C(CC)Cc1ccc(OC)c(OCCc2ccccc2)c1` (stereo unspecified) the IC50 (D(2) dopamine receptor) was over 1000 nM.

Work on `CCCNC(CCC)Cc1ccc(OC)c(OCCc2ccccc2)c1` (stereo unspecified) yielded an IC50 (D(2) dopamine receptor) of over 1000 nM and an IC50 [1] of 4.1 nM.

In the case of `CCCCC(Cc1ccc(OC)c(OCCc2ccccc2)c1)NCCC` (stereo unspecified) [listing 1 of 2 here], the IC50 (D(2) dopamine receptor) is reported as over 1000 nM and the IC50 [1] is reported as 1.9 nM.

`CCCCCCC(Cc1ccc(OC)c(OCCc2ccccc2)c1)NCCC` (stereo unspecified) gave an IC50 (D(2) dopamine receptor) of over 1000 nM and an IC50 [1] of 8.1 nM.

Compound `CCCC(Cc1ccc(OC)c(OCCc2ccccc2)c1)N(CCC)CCC` (stereo unspecified) has an IC50 (D(2) dopamine receptor) of over 1000 nM and an IC50 [1] of 8.2 nM.

Compound `CCCN(CCC)CCc1ccc(OC)c(OCCc2ccccc2)c1` has an IC50 (D(2) dopamine receptor) of over 1000 nM and an IC50 [2] of 1.5 nM.

Compound `CCCCC(Cc1ccc(OC)c(OCCc2ccccc2)c1)NCCC` (stereo unspecified) [listing 2 of 2 here] has an IC50 [1] of 34 nM.

In the case of `COc1ccc(CCN)cc1OCCc1ccccc1`, the IC50 (D(2) dopamine receptor) is reported as over 1000 nM.

`CCCNCCc1ccc(OC)c(OCCc2ccccc2)c1` showed an IC50 (D(2) dopamine receptor) of over 1000 nM.

Compound `CCCCCC(Cc1ccc(OC)c(OCCc2ccccc2)c1)NCCC` (stereo unspecified) has an IC50 (D(2) dopamine receptor) of over 1000 nM and an IC50 [1] of 2.2 nM.

Compound `CCCNC(CCC(C)C)Cc1ccc(OC)c(OCCc2ccccc2)c1` (single isomer, unassigned; (-)) has an IC50 (D(2) dopamine receptor) of over 1000 nM and an IC50 [1] of 0.5 nM.

`CCCCC(Cc1ccc(OC)c(OCCc2ccccc2)c1)NCCC` (single isomer, unassigned; (-)) gave an IC50 (D(2) dopamine receptor) of over 1000 nM and an IC50 [1] of 0.7 nM.

`CCCNC(CCC(C)C)Cc1ccc(OC)c(OCCc2ccccc2)c1` (stereo in doubt; 6i(+)) gave an IC50 [1] of 22 nM.

Compound `CCCNC(CCC(C)C)Cc1ccc(OC)c(OCCc2ccccc2)c1` (stereo in doubt; 6i) has an IC50 (D(2) dopamine receptor) of over 1000 nM and an IC50 [1] of 1.6 nM.
